Compound activity as filed in PubChem.
TAAR1 ag: agonists of human TAAR1. 0.99% of 360,000 active. activation, % at 3 µM. CHO RD-HGA16 TAAR1, Fluo-8 calcium fluorescence; vehicle wells 0%, saturating PEA agonist 100%. Q96RJ0;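 active = activation above the mean activation of all test compounds in the run plus 3 SD, cut at about 38% in these data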
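System: CHO RD-HGA16 cells carrying human TAAR1 plus Gα16; Incubation: 17-24 h seeding, 75 min 37 °C dye, 30 min RT; Measured by: Fluo-8 fluorescence, 5 s baseline then 140 s kinetic read; Control set: DMSO and PEA EC100; Replication: single well for each compound.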
OX1R antag-1: blocks the human orexin 1 receptor | 1.8% of 330,000 active | OX1R-expressing cells, FRET antagonist read-out | inhibition, % at 6.6 µM; in the data active = inhibition mostly above about 38%, no sharp cut-off; inactive = mostly below about 40%;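 note: 0% = agonist challenge alone and 100% = reference antagonist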
Target sequence (O43613 whole entry, looked up): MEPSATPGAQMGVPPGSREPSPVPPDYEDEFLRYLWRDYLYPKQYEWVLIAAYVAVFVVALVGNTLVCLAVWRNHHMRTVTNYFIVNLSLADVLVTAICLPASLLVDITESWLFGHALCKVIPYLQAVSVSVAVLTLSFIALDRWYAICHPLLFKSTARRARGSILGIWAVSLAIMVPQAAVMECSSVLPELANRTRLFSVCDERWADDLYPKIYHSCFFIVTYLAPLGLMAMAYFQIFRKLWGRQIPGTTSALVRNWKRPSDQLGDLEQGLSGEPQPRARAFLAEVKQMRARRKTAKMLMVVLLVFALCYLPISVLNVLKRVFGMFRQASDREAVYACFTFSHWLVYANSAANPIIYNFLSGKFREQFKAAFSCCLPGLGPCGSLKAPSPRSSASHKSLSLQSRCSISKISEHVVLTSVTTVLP
CHO parental Ca: counter-screen for OX1R antagonists: effect in parental CHO cells | parental CHO-K1, ATP-induced calcium, Fluo-8 fluorescence | inhibition, % at 5.6 µM | 0.63% of 330,000 active | AID 463079;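 active = inhibition above that plate's mean sample inhibition plus 3 SD, cut at about 26% in these data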;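 note: 0% = ATP-challenged DMSO wells and 100% = DMSO wells without ATP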
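test system = CHO parental line | reagent = ATP stimulus | measured by = intracellular calcium via Fluo-8 no-wash fluorescent dye | control set = ATP and no-ATP DMSO wells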
GPR7 antag: blocks human GPR7 receptor signaling | P48145 | GPR7-expressing cells, fluorescence antagonist assay | inhibition, % at 4.4 µM | 1.1% of 290,000 active; in the data active = inhibition above about 16%, passing the limit was not always enough;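 note: cells stimulated with the agonist NPW; 0% = agonist with vehicle and 100% = vehicle without agonist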
TAAR1 antagonist: human TAAR1 antagonism. Q96RJ0. CHO RD-HGA16 TAAR1, Fluo-8 calcium fluorescence, antagonist. inhibition, % at 3 µM. 1.5% of 360,000 active;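 active = inhibition above a per-plate cutoff, the mean inhibition of test compounds on that plate plus 3 SD, cut at about 49% in these data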;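 note: 0% = DMSO plus EC80 beta-PEA response and 100% = DMSO alone without agonist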
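Test system – hTAAR1-expressing CHO RD-HGA16 cells, Gα16-coupled · Also added – β-PEA at EC80 concentration, post-compound challenge · Compound – 3 µM, single point · Incubation – dye loading 75 min at 37 °C, then 30 min room temperature · Measured by – Fluo-8 intracellular calcium dye fluorescence, real-time kinetic reads · Benchmarks – vehicle and agonist controls · Replicates – singlicate, one well per test compound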
OX1R antag-2: human HCRTR1 antagonism; O43613; CHO/OX1R cells, Fluo-8 calcium fluorescence, orexin A; inhibition, % at 5 µM; 0.43% of 330,000 active; AID 434989;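 active = inhibition above its plate's threshold, mean inhibition of all tested compounds on the plate plus 3 SD, cut at about 37% in these data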;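 note: 0% = orexin A challenge wells and 100% = SB-334867-A antagonist wells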
GPR7 antag cf: human GPR7 antagonism, confirmation assay; inhibition, % at 4.4 µM; shares compounds with GPR7 antag; 52% of 2,400 active; GPR7-expressing cells, calcium fluorescence antagonist mode; in the data active = inhibition above about 24%;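 note: stimulated with the GPR7 agonist NPW; 0% = agonist plus vehicle and 100% = vehicle alone without agonist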
MCHR1 antag: counter-screen for GPR7 antagonists: antagonists of human MCHR1; 62% of 2,400 active; inhibition, % at 4.4 µM; AID 2148; shares compounds with GPR7 antag; MCHR1-expressing cells, fluorescence antagonist assay; in the data active = inhibition above about 22%;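 note: 0% = vehicle with agonist and 100% = vehicle without agonist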
TAAR1 ag conf: human TAAR1 agonism, confirmed; shares compounds with TAAR1 ag; CHO RD-HGA16 TAAR1, Fluo-8 calcium fluorescence; scaled: DMSO 0%, maximal phenethylamine 100%; activation, % at 3 µM; 82% of 2,400 active;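 active = activation above a cutoff set at the run's mean compound activation plus 3 SD, cut at about 39% in these data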
Ga16 nonsel ag: nonselective agonism, TAAR1 counter-screen; 50% of 2,400 active; shares compounds with TAAR1 ag; CHO-Ga16 parental, Fluo-8 calcium fluorescence; normalized to maximal ATP response, DMSO zero; activation, % at 3 µM;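 active = activation above the run cutoff, the mean activation over all tested wells plus 3 SD, cut at about 12% in these data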;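 note: 0% = DMSO wells and 100% = maximal ATP response on the peak over basal ratio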
TAAR1 desens: TAAR1 response desensitization, agonist counter-screen; shares compounds with TAAR1 ag; CHO RD-HGA16 hTAAR1, Fluo-8 calcium, beta-PEA response inhibition; inhibition, % at 3 µM; 46% of 2,400 active;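 active = inhibition above the run cutoff, the mean inhibition of all test compounds plus 3 SD, cut at about 49% in these data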;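 note: beta-PEA stimulus applied at its EC80; loss of beta-PEA calcium signal after compound pretreatment read as receptor desensitization; 0% = DMSO with beta-PEA at EC80 and 100% = DMSO alone without agonist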
Ga16 antag count: nonselective Ga16 antagonist in TAAR1 agonist counter-screen; shares compounds with TAAR1 ag; CHO-Ga16 ATP-induced calcium, Fluo-8 fluorescence; inhibition, % at 3 µM; 39% of 2,400 active; AID 651952;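 active = inhibition above the plate's mean compound inhibition plus 3 SD, computed per plate, cut at about 22% in these data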;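 note: 0% = EC80 ATP with DMSO and 100% = DMSO wells without ATP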
* hit, by the source's call; · = no result given. This is a sample that favours compounds with a hit; in the whole collection about 4.6% have one here.

SMILES	TAAR1 ag	OX1R antag-1	CHO parental Ca	GPR7 antag	TAAR1 antagonist	OX1R antag-2	GPR7 antag cf	MCHR1 antag	TAAR1 ag conf	Ga16 nonsel ag	TAAR1 desens	Ga16 antag count
O=C(Nc1ccnn1C1CCN(Cc2cc3ccccc3[nH]2)CC1)C1CCOC1 (centres undefined)	58*	5	3	82*	83*	2	53*	74*	31	23*	63*	66*
Cc1cc(C(=O)N/N=C/c2ccc([N+](=O)[O-])o2)c(C)o1	-1	32	-5	-17	-10	8	·	·	·	·	·	·
O=C(CCC(=O)Nc1ccc(Br)cc1)N/N=C/c1ccccc1F	7	10	-14	0	7	-31	·	·	·	·	·	·
COc1ccc(CNCCC(c2ccccc2)c2ccc3c(c2)OCO3)cc1 (centres undefined)	60*	1	10	41*	31	11	46*	64*	58*	30*	62*	37*
Cc1cc(C)c(OCC(=O)Nc2ccccc2N2CCOCC2)c(C)c1	61*	3	41*	26*	55*	44*	59*	70*	43*	34*	56*	52*
Cc1ccc(NS(=O)(=O)c2ccc(C(=O)OCC(=O)Nc3cc(C)on3)cc2)cc1	72*	·	·	26*	7	·	38*	52*	72*	35*	50*	37*
COc1ccc(OC)c(NC(=O)CCNS(=O)(=O)c2cccc3nsnc23)c1	9	46	-6	-5	-11	-25	·	·	·	·	·	·
CCCCCNCC(=O)Nc1cccc(C(=O)Nc2cccc(C(F)(F)F)c2)c1	72*	2	-1	25*	50*	-12	50*	81*	76*	46*	56*	46*
CCCN1CCCC[C@H]1C(=O)Nc1c(C)cccc1C	0	9	7	·	-1	-2	·	·	·	·	·	·
CCOc1ccc(-c2cc(C(=O)NCc3ccccc3)[nH]n2)c(C)c1	1	·	·	·	-20	·	·	·	·	·	·	·
O=C(NCc1ccccc1)[C@H]1CCCN1C(=O)[C@H]1CCCN1C(=O)c1ccccc1	3	·	·	·	-42	·	·	·	·	·	·	·
CCCC(=O)Nc1ccc(Cl)c(NC(=S)NC(=O)C(C)C)c1	4	12	9	2	-6	-4	·	·	·	·	·	·
COc1cccc(CNC(=O)[C@H]2CCCN2C(=O)C2CCCN2C(=O)c2ccc(OC)c(F)c2)c1 (some centres undefined)	0	·	·	·	3	·	·	·	·	·	·	·
CN1C(=O)/C(=C\c2ccc(N(C)C)cc2)OC1=S	100*	·	·	44*	62*	·	44*	52*	87*	116*	58*	68*
CCCNC(=O)CCn1c(=S)oc2ccccc21	2	3	3	-5	-10	1	·	·	·	·	·	·
Nc1c(C(=O)NCc2ccc3c(c2)OCO3)nnn1Cc1ccc(Br)cc1	65*	-16	12	24*	48	-4	27*	21	102*	46*	76*	38*
Cc1ccc(O)c(NC(=S)NC(=O)Cc2ccc(Cl)cc2)c1	155*	-13	99*	99*	106*	107*	100*	107*	140*	117*	106*	102*
CCC(C)Sc1ccc(-c2nc3ccccn3c2NCc2ccccc2)cc1OC (centres undefined)	·	16	-9	·	·	5	·	·	·	·	·	·
Cc1cc(N2CCC(C)CC2)nc(NCc2ccccc2)n1	60*	15	-16	30*	36	-14	58*	83*	67*	34*	53*	31*
CCN1CNC(=S)N(CCc2ccccc2)C1	2	32	5	1	8	-3	·	·	·	·	·	·
Cc1cc(C)nc(/N=C(\N)Nc2cccc(OCc3ccccc3)c2)n1	124*	9	40*	97*	107*	73*	91*	105*	112*	83*	106*	90*
COc1ccccc1N1CN(CCc2ccccc2)CNC1=S	83*	17	-19	30*	57*	-5	5	-2	101*	5	84*	1
CC(=O)Nc1ccc(/C=N/N2C(=O)NC(C)(c3ccc(OC(F)F)cc3)C2=O)cc1 (centres undefined)	140*	-10	36*	39*	97*	53*	98*	99*	138*	105*	104*	93*
c1ccc(-c2nnc(CSc3nncs3)o2)cc1	-4	13	-5	-9	-12	-5	·	·	·	·	·	·
COC(=O)C(NC(=O)c1ccccc1Cl)(Nc1ncc(S(=O)(=O)c2ccc([N+](=O)[O-])cc2)s1)C(F)(F)F (centres undefined)	88*	17	2	34*	43	20	56*	43*	57*	27*	43	29*
CC1(c2ccc(OC(F)F)cc2)NC(=O)N(CC(=O)Nc2ccc3c(c2)OCO3)C1=O (centres undefined)	110*	-2	40*	78*	51*	38	83*	82*	107*	73*	87*	62*
Cc1ccccc1OCc1n(CC(=O)OC2CC(C)CCC2C(C)C)c2ccccc2[n+]1C (centres undefined)	47*	16	33*	42*	31	46*	61*	92*	87*	23*	87*	48*
COc1cccc(NC(=O)c2nnn(Cc3ccc(Br)cc3F)c2N)c1	59*	3	21	24*	53*	33	53*	53*	76*	32*	59*	36*
C[C@H](O)[C@@H]1C(=O)N2CCc3c([nH]c4c(-c5ccccc5)cccc34)[C@@H]2C[C@@H]1N(C)C(=O)c1ccccc1F	10	·	·	·	18	·	·	·	·	·	·	·
CCCc1c(-c2ccccc2Br)ncn1Cc1ccccc1OC	2	·	·	·	10	·	·	·	·	·	·	·
